The full list was thinned out, with hits kept by preference.
Lmaj promast: Leishmania major promastigote growth inhibition, primary screen | Leishmania major promastigotes, resazurin fluorescence viability | inhibition, % at 10 µM | 200,000 tested, 9% active;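 also: promastigotes grown with compound for 44 hours at 28 °C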
T cruzi inh: inhibitors of intracellular T. cruzi growth, primary screen, luminescence, NIH3T3 host cells; T. cruzi beta-gal in NIH3T3, 90 h; inhibition, % (test concentration not listed); 300,000 tested, 1.4% active; AID 1885, 2009;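 active = mean inhibition across valid replicates above about 55%, limit read from the data; inconclusive = mean below that limit but half or more replicates reach it; inactive = mean below it, under half of replicates reach it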;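 also: signal also drops with host cell toxicity which is not excluded here; 0% = plate median of DMSO wells and 100% = zero luminescence signal; higher percent means less beta-gal luminescence so fewer parasites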
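System: mouse NIH/3T3 fibroblasts infected with β-gal-expressing T. cruzi Tulahuen C4 / Input: NIH/3T3 cells, 5,000 per well / Buffer or medium: Low-serum DMEM with 2% FBS / Probe or stimulus: 5000 reporter trypomastigotes per well / Schedule: ≥90 h infection period, 3 h prior cell attachment / Measured by: GalScreen luminescence, 60 min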
NALP1 inh: NALP1 inflammasome inhibitors in reconstituted yeast, colorimetric, S. cerevisiae, triplicate retest. S. cerevisiae NALP1/ASC/caspase-1 growth, X-gal OD620, 72 h. inhibition, % at 10 µM. 280,000 tested, 0.61% active. AID 2071, 2009; in the data active = inhibition mostly above about 24%, no sharp cut-off; inactive = mostly below about 32%
PolyA inhibitor: polyadenylation inhibitors in yeast reporter cells, primary screen, luminescence, S. cerevisiae; S. cerevisiae SKY197-pL101 polyadenylation reporter, beta-gal luminescence; efflux-impaired pdr1/pdr3 knockout yeast; score 100 = 6 SD above DMSO; 300,000 tested, 0.02% active; activity score, % at 12 µM;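 active = lowest replicate activity score at least 50, where 100 means six control SD above control mean; inconclusive = lowest score under 50 but half or more replicates reach 50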;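 also: yeast exposed to compound for 9 h at 30 °C; higher score means more reporter readthrough which indicates perturbed polyadenylation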
NLRP3 yeast inh: NALP3 inflammasome inhibitors in reconstituted yeast, primary screen, luminescence, uHTS; 330,000 tested, 0.39% active; inhibition, % at 10 µM; AID 2825, 2010; Yeast reconstituted NLRP3/ASC/caspase-1, beta-gal luminescence, 24 h;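 active = inhibition of 50% or more; inactive = inhibition below 50%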;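 also: plate controls were induced DMSO wells for no effect and uninduced yeast grown without galactose for full effect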
Calb FLC: C. albicans growth inhibition with fluconazole, primary screen, CaCi-2 strain, Alamar Blue fluorescence; C. albicans CaCi-2 + fluconazole, 48 h; growth inhibition, % (no concentration beside the values); 300,000 tested, 0.57% active;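 active = growth inhibition above about 58% in most replicates, limit read from the data, passing the limit was not always enough; inconclusive = exactly half the replicates above a set limit; inactive = most replicates below a set limit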;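 also: all wells also contain fluconazole at 8 µg/ml as a sub-toxic cotreatment; 0% = median of DMSO wells and 100% = median of geldanamycin control wells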
NALP3 yeast conf: NALP3 inhibitors retested in yeast, confirmation, luminescence, single concentration; shares compounds with NLRP3 yeast inh; inhibition, % at 10 µM; 1,300 tested, 81% active; yeast expressing human NALP3; in the data active = inhibition above about 48%
Casp1-ASC yeast: CASP1-PYCARD signaling inhibition in yeast, confirmatory test, counterassay for NLRP3 inhibitor program, one-dose. shares compounds with NLRP3 yeast inh. yeast expressing Caspase-1-ASC, luminescence counter screen. inhibition, % at 10 µM. 1,000 tested, 66% active. AID 488784, 2010
NALP3 retest: NALP3 inhibitors in yeast, repeat test, confirmation, luminescence, single concentration, retest; shares compounds with NLRP3 yeast inh; yeast expressing human NALP3, luminescence read-out; inhibition, % at 10 µM; 1,000 tested, 53% active; AID 488794, 2010
Active calls of the source: *; ? = inconclusive; . = not tested or not shown. Rule as the data show it, unless noted: active = inhibition above about 50%; inactive = the rest.

SMILES	Lmaj promast	T cruzi inh	NALP1 inh	PolyA inhibitor	NLRP3 yeast inh	Calb FLC	NALP3 yeast conf	Casp1-ASC yeast	NALP3 retest
COc1ccc(N=C2SC(CC(=O)Nc3ccc(OC)cc3OC)C(=O)N2C)cc1 (stereo unspecified)	44	30	3	-6	8	17	.	.	.
COc1ccc(C(=O)CCNc2ccc(F)cc2)cc1	.	5	.	10	57*	4	31	.	.
COc1ccc(CNCC(O)COc2ccc(C(C)(C)c3ccccc3)cc2)cc1 (stereo unspecified)	.	43	17	6	53*	8	76*	.	.
O=C(c1ccccc1)C(c1ccccc1)c1ccccc1	.	6	.	15	-58	10	.	.	.
Clc1cc2nc3ccccn3c2cc1Cl	9	2	1	-14	67*	-4	30	.	.
Cc1ccc(CN2CCSc3sccc3C2=O)cc1	1	-10	26*	-8	81*	6	74*	89*	77*
CCOC(=O)c1sc(=S)n(-c2cc(OC)ccc2OC)c1N	-8	-12	11	-88	97*	26	96*	71*	57*
O=c1cc(-c2ccccc2)oc2ccccc12	.	.	.	.	28	.	.	.	.
CC(=O)NNC(=S)Nc1cccc(F)c1	.	-6	-25	7	4	0	.	.	.
Nc1c(-c2ccccc2)cnn1-c1cccc(C(F)(F)F)c1	-6	15	43	-3	60*	-17	62*	62*	53*
CCCCn1c(N)c(N(CC)C(=O)CSc2nnc(-c3ccco3)n2CC)c(=O)[nH]c1=O	.	-12	.	8	-2	17	.	.	.
O=C(COc1ccc(Cl)cc1)Nc1cccc(-c2ccc(N3CCOCC3)nn2)c1	.	16	.	19	61*	-5	75*	49	46
CN(Cc1ccccc1)C(=O)c1ccccc1N(C)S(=O)(=O)c1ccccc1	.	.	.	.	9	.	.	.	.
Cn1c(SCC(=O)NC2CC2)nnc1-c1ccccc1	.	-3	5	6	22	-1	.	.	.
Clc1ccc(/C=C/c2nc3ccccc3[nH]2)cc1	31	33	-8	-17	54*	-4	77*	54*	71*
O=C(Nc1cc(Cl)ccc1O)c1cc(-c2ccco2)on1	.	-15	8	-9	50*	-14	66*	39	39
CC(=O)Nc1sc(C)c(C)c1C(=O)OCC(=O)NCc1ccc(F)cc1	.	.	.	.	17	.	.	.	.
COc1cccc(NC(=O)c2ccccc2)c1	.	.	.	.	53*	.	72*	49	54*
CNC(=O)c1ccc(NC(=O)Nc2ccccc2)cc1	.	-6	-6	8	9	-4	.	.	.
CC(/C=C/c1ccc2c(c1)OCO2)=N/NC(=O)c1cccnc1	-3	-14	12	13	1	-20	.	.	.
COCCNc1nnc(SCC(=O)Nc2sc3c(c2C(=O)c2ccccc2)CCCC3)s1	7	-15	11	21	12	16	.	.	.
COc1ccc(N(C(=O)c2ccco2)C(C(=O)NC2CCCC2)c2cccs2)c(OC)c1 (stereo unspecified)	.	25	4	3	15	-3	.	.	.
COc1ccc(-c2ccc(S(=O)(=O)N3CCCC3)cc2)cc1	5	14	11	13	53*	-15	47	54*	44
CCSc1oc(-c2ccco2)nc1S(=O)(=O)c1ccc(C)cc1	.	18	15	13	52*	-3	50*	50*	46
O=C(Nc1ccc(O)c(C(=O)O)c1)Oc1ccccc1	.	-12	20	-6	10	-1	.	.	.
SMILES	Lmaj promast	T cruzi inh	NALP1 inh	PolyA inhibitor	NLRP3 yeast inh	Calb FLC	NALP3 yeast conf	Casp1-ASC yeast	NALP3 retest
Cc1ccc(S(=O)(=O)N(CC(=O)N2CCC(C)CC2)c2ccccc2)cc1	6	-3	3	4	6	-1	.	.	.
COc1ccc(OC)c(C2C(C(=O)c3cccs3)=C(O)C(=O)N2CCN2CCOCC2)c1 (stereo unspecified)	.	-1	1	0	0	-2	.	.	.
COc1ccccc1N1CCN(Cc2ccc(OC)c(OC)c2OC)CC1	3	16	12	15	7	-26	.	.	.
CCNC(=O)c1c(O)c2ccccc2[nH]c1=O	-5	-2	-23	17	68*	11	79*	53*	71*
Cc1ccc(S(=O)(=O)NNC(=O)C2COc3ccccc3O2)cc1 (stereo unspecified)	25	20	7	17	-6	23	.	.	.
COc1nc(-c2ccccc2)ncc1S(=O)(=O)c1ccccc1	3	18	9	4	57*	-16	45	41	31
O=C(CSc1nnc(-c2cccnc2)n1Cc1ccco1)N1CCc2ccccc21	3	3	13	28	-6	8	.	.	.
COc1ccc(N=c2oc3c(OC)cccc3cc2C(=O)NCc2ccco2)c(OC)c1	4	24	-6	-13	25	12	.	.	.
O=C(Cn1cnc2c(nnn2Cc2ccccc2)c1=O)N1CCCc2ccccc21	-8	18	10	13	-3	3	.	.	.
Cc1ccc(Sc2cc(C)nc(-c3ccccn3)n2)cc1	.	17	.	-16	51*	32	43	65*	49
C=CCn1c(SCC(=O)Nc2cc(C)nn2-c2ccccc2)nnc1C1CCCCC1	2	10	16	-4	-10	-6	.	.	.
Cc1ccc(NC(=O)c2cc3ccccc3o2)cc1Cl	.	11	9	34	50*	-1	68*	39	40
Cc1cccc(/C=C/c2onc(C)c2[N+](=O)[O-])n1	.	31	.	-48	89*	-8	63*	96*	77*
Cc1cc(C)cc(C(=O)Nc2nc3ccccc3[nH]2)c1	.	-18	23	-6	52*	-26	52*	61*	47
Cn1ccs/c1=N\S(=O)(=O)c1ccc(Br)cc1	-5	2	1	4	12	-12	.	.	.
Cc1cccc(NCc2cc(Cl)ccc2O)n1	40	6	11	6	51*	-3	46	47	42
COc1ccc(C(C)(C)C)cc1NC(=O)c1cc(S(=O)(=O)N(C)C)ccc1N1CCCC1	11	25	10	14	11	-12	.	.	.
Cc1ccc2[nH]c3ccccc3c(=O)c2c1	.	9	10	-8	53*	4	61*	61*	56*
O=[N+]([O-])c1ccc(Cl)c(CN2CCCCCC2)c1	.	4	-74	-7	-4	1	.	.	.

Compound activity (PubChem BioAssay)
